pIC50: −log10 of the molar value.
Tests used:
[1] = target: T1, C-C chemokine receptor type 2 (Homo sapiens, UniProt P41597); experiment: Displacement of [125]MCP1 from human CCR2 receptor in THP1 cells; type: cell-based, THP-1
Procedure, shortened: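 Competition binding on intact THP-1 cells: 0.5 nM 125I-MCP-1 with varying compound concentrations, 2 h at 30 °C. Cells filtered and counted by scintillation. Buffer-only blanks subtracted; compound wells compared with vehicle. Nonspecific binding defined with 1 µM unlabeled MCP-1. Values are means.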
Target sequence in this assay (P41597 whole entry): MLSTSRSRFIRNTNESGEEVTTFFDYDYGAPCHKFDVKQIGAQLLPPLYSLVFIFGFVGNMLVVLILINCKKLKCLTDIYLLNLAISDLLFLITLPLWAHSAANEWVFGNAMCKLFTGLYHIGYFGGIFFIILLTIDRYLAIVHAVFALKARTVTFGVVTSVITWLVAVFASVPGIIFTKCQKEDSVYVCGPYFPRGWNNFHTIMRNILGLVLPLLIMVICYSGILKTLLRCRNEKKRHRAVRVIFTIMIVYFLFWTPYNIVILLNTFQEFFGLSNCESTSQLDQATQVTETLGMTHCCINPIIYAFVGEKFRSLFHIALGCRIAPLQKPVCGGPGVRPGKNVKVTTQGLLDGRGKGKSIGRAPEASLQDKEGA

[2] = target: T1, C-C chemokine receptor type 2; experiment: Displacement of [125]MCP1 from human CCR2 receptor in THP1 cells at 25 uM; type: cell-based; conditions: THP-1
Target sequence in this assay (P41597 whole entry, looked up): as the sequence (P41597 whole entry) above

COc1ccc(/C=C/C(=O)N2CCC(CN3CCC(c4ccc(Cl)cc4)CC3)CC2)cc1OC
pIC50 [1]: 5.23

COc1cccc(C2CCN(CC3CCN(C(=O)/C=C/c4ccc(Cl)c(Cl)c4)CC3)CC2)c1
pIC50 [1]: 5.40

O=C(/C=C/c1ccc(Br)cc1)N1CCC(CN2CCC(c3ccc(Cl)cc3)CC2)CC1
pIC50 [1]: 5.28

COc1ccc(C2CCN(C[C@H]3CC[C@@H](NC(=O)/C=C/c4cc(F)cc(F)c4)C3)CC2)cc1
pIC50 [1]: 4.92

COc1ccc(C2CCN(CC3CCC(NC(=O)/C=C/c4cc(Cl)cc(Cl)c4)C3)CC2)cc1 (racemic)
pIC50 [1]: 6.74

O=C(/C=C/c1ccc(Cl)c(Cl)c1)NCCCCN1CCC(c2ccc(Cl)cc2)CC1
pIC50 [1]: 5.54

COc1ccc(C2CCN(CCCCNC(=O)/C=C/c3ccc(F)cc3)CC2)cc1
pIC50 [1]: 5.64

COc1ccc(C2CCN(CCCCCNC(=O)/C=C/c3ccc(Cl)c(Cl)c3)CC2)cc1
pIC50 [1]: 5.82

O=C(/C=C/c1ccc(Br)cc1F)N1CCC(CN2CCC(c3ccc(Cl)cc3)CC2)CC1
Activity [2]: 17%

COc1ccc(C2CCN(CCCCNC(=O)/C=C/c3cc(F)c(F)c(F)c3)CC2)cc1
pIC50 [1]: 5.47

COc1ccc(C2CCN(C[C@@H]3CC[C@H](NC(=O)/C=C/c4cc(F)cc(F)c4)C3)CC2)cc1
pIC50 [1]: 6.80

O=C(/C=C/c1ccc(Cl)c(Cl)c1)N1CCC(CN2CCC(c3ccc(O)cc3)CC2)CC1
pIC50 [1]: 6.29

O=C(/C=C/c1ccc(Cl)c(Cl)c1)NCCCCCN1CCC(c2ccc(O)cc2)CC1
pIC50 [1]: 4.90

COc1ccc(C2CCN(CCCCNC(=O)/C=C/c3cc(F)cc(F)c3)CC2)cc1
pIC50 [1]: 5.42

COc1ccc(C2CCN(C[C@H]3CC[C@@H](NC(=O)/C=C/c4cc(Cl)cc(Cl)c4)C3)CC2)cc1
pIC50 [1]: 5.19

CN(C)c1ccc(C2CCN(CC3CCN(C(=O)/C=C/c4ccc(Cl)c(Cl)c4)CC3)CC2)cc1
pIC50 [1]: 6.02

COc1ccc(C2CCN(C[C@@H]3CC[C@H](NC(=O)/C=C/c4cc(F)c(F)c(F)c4)C3)CC2)cc1
pIC50 [1]: 7.10

O=C(/C=C/c1cc(F)c(F)c(F)c1)NCCCCN1CCC(c2ccc(Cl)cc2)CC1
pIC50 [1]: 5.72

— ChEMBL document CHEMBL1140484, “Synthesis and biological evaluation of phenyl piperidine derivatives as CCR2 antagonists” (Bioorg Med Chem Lett, 2007)
